Measured values: ChEMBL document CHEMBL2021842, “COMPARE analysis of the toxicity of an iminoquinone derivative of the imidazo[5,4-f]benzimidazoles with NAD(P)H:quinone oxidoreductase 1 (NQO1) activity and computational docking of quinones as NQO1 substrates” (Bioorg Med Chem, 2012)

Assays:
[1] = Cytotoxicity against human GM00637 cells assessed as reduction in mean cell viability after 72 hrs by MTT assay; format: cell-based; conditions: GM00637, 72 h
Method in brief: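 SV40-transformed normal skin fibroblasts (GM00637) in MEM Eagle–Earle BSS with 15% heat-inactivated FBS, 2 mM L-glutamine, 2× amino acids and vitamins. Seeded at 10,000 cells/well and left 24 h to adhere. Ethanol-delivered compound (1% final) for 72 h at 37 °C, 5% CO₂. MTT formazan in DMSO read at 550/690 nm. Viability relative to vehicle; IC₅₀ by nonlinear regression.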

[2] = Growth inhibition of human […] cells assessed as cell growth at 10 uM relative to untreated control; format: functional; conditions: read-out: Activity
Method in brief: (§1)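 First stage of the NCI DTP 60 human tumour cell-line screen. Cells were exposed to a single dose of 10 µM. Output is reported as growth % relative to control.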

NCI-H322M [3] = experiment: Growth inhibition of human NCI-H322M cells assessed as cell growth at 10 uM relative to untreated control; format: functional; conditions: read-out: Activity; method in brief: as §1
HCT-116 [4] = experiment: Growth inhibition of human HCT116 cells assessed as cell growth at 10 uM relative to untreated control; format: functional; conditions: read-out: Activity
Method in brief: (§2)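 NCI DTP 60-cell-line screen, first stage: a single 10 µM dose of compound given to the human tumour panel. Result reported as percent growth relative to control, on a mean growth graph.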

SF-295 [5] = experiment: Growth inhibition of human SF295 cells assessed as cell growth at 10 uM relative to untreated control; format: functional; conditions: read-out: Activity; method in brief: as §1
SF-539 = experiment: Growth inhibition of human SF539 cells assessed as cell growth at 10 uM relative to untreated control; format: functional; conditions: read-out: Activity; method in brief: as §1
SNB-75 = experiment: Growth inhibition of human SNB75 cells assessed as cell growth at 10 uM relative to untreated control; format: functional; conditions: read-out: Activity
Method in brief: (§3)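 This is the first stage of the NCI DTP 60-human-tumour-cell-line screen, covering nine tissue types. Cells receive a single dose of the test compound, and the output is reported as mean growth %.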

LOX IMVI = experiment: Growth inhibition of human LOXIMVI cells assessed as cell growth at 10 uM relative to untreated control; format: functional; conditions: read-out: Activity; method in brief: as §2
M14 [6] = experiment: Growth inhibition of human M14 cells assessed as cell growth at 10 uM relative to untreated control; format: functional; conditions: read-out: Activity; method in brief: as §2
SK-MEL-5 [7] = experiment: Growth inhibition of human SK-MEL-5 cells assessed as cell growth at 10 uM relative to untreated control; format: functional; conditions: read-out: Activity; method in brief: as §1
UACC-257 = experiment: Growth inhibition of human UACC257 cells assessed as cell growth at 10 uM relative to untreated control; format: functional; conditions: read-out: Activity; method in brief: as §3
UACC-62 = experiment: Growth inhibition of human UACC62 cells assessed as cell growth at 10 uM relative to untreated control; format: functional; conditions: read-out: Activity; method in brief: as §3
786-0 = experiment: Growth inhibition of human 786-0 cells assessed as cell growth at 10 uM relative to untreated control; format: functional; conditions: read-out: Activity; method in brief: as §2
A498 [8] = experiment: Growth inhibition of human A498 cells assessed as cell growth at 10 uM relative to untreated control; format: functional; conditions: read-out: Activity; method in brief: as §2
CAKI-1 [9] = experiment: Growth inhibition of human Caki1 cells assessed as cell growth at 10 uM relative to untreated control; format: functional; conditions: read-out: Activity; method in brief: as §2
SN12C [10] = experiment: Growth inhibition of human SN12C cells assessed as cell growth at 10 uM relative to untreated control; format: functional; conditions: read-out: Activity; method in brief: as §3
MCF7 [11] = experiment: Growth inhibition of human MCF7 cells assessed as cell growth at 10 uM relative to untreated control; format: functional; conditions: read-out: Activity; method in brief: as §1
MDA-MB-231 [12] = experiment: Growth inhibition of human MDA-MB-231 cells assessed as cell growth at 10 uM relative to untreated control; format: functional; conditions: read-out: Activity; method in brief: as §1
[13] = Growth inhibition of human Hs 578T cells assessed as cell growth at 10 uM relative to untreated control; format: functional; conditions: read-out: Activity; method in brief: as §2
MDA-MB-468 = experiment: Growth inhibition of human MDA-MB-468 cells assessed as cell growth at 10 uM relative to untreated control; format: functional; conditions: read-out: Activity; method in brief: as §1
BT-549 = experiment: Growth inhibition of human BT549 cells assessed as cell growth at 10 uM relative to untreated control; format: functional; conditions: read-out: Activity; method in brief: as §2
MOLT-4 = experiment: Growth inhibition of human MOLT4 cells; format: functional
Method in brief: (§4)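 Part of the NCI DTP 60-cell-line panel. After the single-dose stage, cells were tested at five doses. Read-out is the GI50, the concentration giving 50% inhibition of cell growth, derived for each cell line.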

A549 = experiment: Growth inhibition of human A549 cells; format: functional
Method in brief: (§5)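 NCI DTP 60-cell-line screen, second stage: five-dose testing across the human tumour panel. GI₅₀ taken as the concentration needed to inhibit cell growth by 50% in each cell line.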

HOP-62 = experiment: Growth inhibition of human HOP62 cells; format: functional; method in brief: as §5
NCI-H226 = experiment: Growth inhibition of human NCI-H226 cells; format: functional; method in brief: as §4
NCI-H23 = experiment: Growth inhibition of human NCI-H23 cells; format: functional; method in brief: as §4
NCI-H322M [14] = experiment: Growth inhibition of human NCI-H322M cells; format: functional; method in brief: as §4
NCI-H460 = experiment: Growth inhibition of human NCI-H460 cells; format: functional; method in brief: as §4
HCC 2998 = experiment: Growth inhibition of human HCC2998 cells; format: functional; method in brief: as §5
HCT-116 [15] = experiment: Growth inhibition of human HCT116 cells; format: functional; method in brief: as §5
HT-29 = experiment: Growth inhibition of human HT-29 cells; format: functional; method in brief: as §5
SF-268 = experiment: Growth inhibition of human SF268 cells; format: functional; method in brief: as §4
SF-295 [16] = experiment: Growth inhibition of human SF295 cells; format: functional; method in brief: as §4
SNB-19 = experiment: Growth inhibition of human SNB19 cells; format: functional
Method in brief: (§6)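 This is the second, five-dose stage of the NCI DTP 60-cell-line screen. GI50 is the concentration that inhibits cell growth by 50%, derived for each cell line.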

U-251 = experiment: Growth inhibition of human U251 cells; format: functional; method in brief: as §6
M14 [17] = experiment: Growth inhibition of human M14 cells; format: functional; method in brief: as §5
Malme-3M = experiment: Growth inhibition of human MALME-3M cells; format: functional; method in brief: as §5
SK-MEL-2 = experiment: Growth inhibition of human SK-MEL-2 cells; format: functional; method in brief: as §4
SK-MEL-28 = experiment: Growth inhibition of human SK-MEL-28 cells; format: functional; method in brief: as §4
SK-MEL-5 [18] = experiment: Growth inhibition of human SK-MEL-5 cells; format: functional; method in brief: as §4
IGROV-1 = experiment: Growth inhibition of human IGROV1 cells; format: functional; method in brief: as §5
OVCAR-5 = experiment: Growth inhibition of human OVCAR5 cells; format: functional; method in brief: as §4
OVCAR-8 = experiment: Growth inhibition of human OVCAR8 cells; format: functional; method in brief: as §4
A498 [19] = experiment: Growth inhibition of human A498 cells; format: functional; method in brief: as §5
CAKI-1 [20] = experiment: Growth inhibition of human Caki1 cells; format: functional; method in brief: as §5
RXF 393 = experiment: Growth inhibition of human RXF393 cells; format: functional; method in brief: as §4
SN12C [21] = experiment: Growth inhibition of human SN12C cells; format: functional; method in brief: as §6
UO-31 = experiment: Growth inhibition of human UO31 cells; format: functional; method in brief: as §6
DU-145 = experiment: Growth inhibition of human DU145 cells; format: functional; method in brief: as §5
MCF7 [22] = experiment: Growth inhibition of human MCF7 cells; format: functional; method in brief: as §4
MDA-MB-231 [23] = experiment: Growth inhibition of human MDA-MB-231 cells; format: functional; method in brief: as §4
[24] = Growth inhibition of human Hs 578T cells; format: functional; method in brief: as §5
MDA-MB-435 = experiment: Growth inhibition of human MDA-MB-435 cells; format: functional; method in brief: as §4

## O=C1c2nc3n(c2C(=O)c2nc4n(c21)CCCC4)CCCC3
[1]
  IC50: > 5000 nM
[2]
  growth at 10 µM: 97.6%
NCI-H322M [3]
  growth at 10 µM: 106%
HCT-116 [4]
  growth at 10 µM: 96.8%
SF-295 [5]
  growth at 10 µM: 87.9%
SF-539
  growth at 10 µM: 121%
SNB-75
  growth at 10 µM: 97%
LOX IMVI
  growth at 10 µM: 96.1%
M14 [6]
  growth at 10 µM: 108%
SK-MEL-5 [7]
  growth at 10 µM: 87.6%
UACC-257
  growth at 10 µM: 96.9%
UACC-62
  growth at 10 µM: 99.8%
786-0
  growth at 10 µM: 111%
A498 [8]
  growth at 10 µM: 99.9%
CAKI-1 [9]
  growth at 10 µM: 90.7%
SN12C [10]
  growth at 10 µM: 99.6%
MCF7 [11]
  growth at 10 µM: 101%
MDA-MB-231 [12]
  growth at 10 µM: 96.8%
[13]
  growth at 10 µM: 102%
MDA-MB-468
  growth at 10 µM: 95.6%

## N=C1c2nc3n(c2C(=O)c2nc4n(c21)CCCC4)CCCC3
[1]
  IC50: 3630 nM
[2]
  growth at 10 µM: 82.2%
NCI-H322M [3]
  growth at 10 µM: 27.7%
HCT-116 [4]
  growth at 10 µM: 65.8%
SF-295 [5]
  growth at 10 µM: -85.7%
SF-539
  growth at 10 µM: -21.7%
SNB-75
  growth at 10 µM: -97%
LOX IMVI
  growth at 10 µM: -68%
M14 [6]
  growth at 10 µM: -95.6%
SK-MEL-5 [7]
  growth at 10 µM: -98%
UACC-257
  growth at 10 µM: -6.6%
UACC-62
  growth at 10 µM: -85.1%
786-0
  growth at 10 µM: 89%
A498 [8]
  growth at 10 µM: 52%
CAKI-1 [9]
  growth at 10 µM: 88.8%
SN12C [10]
  growth at 10 µM: -86.1%
MCF7 [11]
  growth at 10 µM: -6.98%
MDA-MB-231 [12]
  growth at 10 µM: 82.6%
[13]
  growth at 10 µM: -28.6%
BT-549
  growth at 10 µM: -37.2%
MOLT-4
  GI50: 38900 nM
A549
  GI50: 2040 nM
HOP-62
  GI50: 2450 nM
NCI-H226
  GI50: 1740 nM
NCI-H23
  GI50: 1380 nM
NCI-H322M [14]
  GI50: 1700 nM
NCI-H460
  GI50: 1620 nM
HCC 2998
  GI50: 4790 nM
HCT-116 [15]
  GI50: 19500 nM
HT-29
  GI50: 2750 nM
SF-268
  GI50: 8510 nM
SF-295 [16]
  GI50: 1740 nM
SNB-19
  GI50: 2570 nM
U-251
  GI50: 10000 nM
M14 [17]
  GI50: 1780 nM
Malme-3M
  GI50: 1860 nM
SK-MEL-2
  GI50: 38000 nM
SK-MEL-28
  GI50: 2090 nM
SK-MEL-5 [18]
  GI50: 1200 nM
IGROV-1
  GI50: 42700 nM
OVCAR-5
  GI50: 2630 nM
OVCAR-8
  GI50: 31600 nM
A498 [19]
  GI50: 6030 nM
CAKI-1 [20]
  GI50: 15500 nM
RXF 393
  GI50: 16600 nM
SN12C [21]
  GI50: 1700 nM
UO-31
  GI50: 2340 nM
DU-145
  GI50: 1410 nM
MCF7 [22]
  GI50: 1860 nM
MDA-MB-231 [23]
  GI50: 39800 nM
[24]
  GI50: 2190 nM
MDA-MB-435
  GI50: 245 nM
MDA-MB-468
  growth at 10 µM: 68.1%
